The record followed here is ChEMBL document CHEMBL4513216, “Probing the Open Global Health Chemical Diversity Library for Multistage-Active Starting Points for Next-Generation Antimalarials” (ACS Infect Dis, 2020).

This data set is described as follows: Toxicity liver stage against HepG2, at 10uM. It is filed as cell-based. More on the design: test concentration 10 uM, cell line HepG2-A16-CD81EGFP. The note with it: human, HepG2-A16-CD81EGFP cells; read-out: INHIBITION
The essentials:
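Uninfected HepG2-A16-CD81EGFP cells, 3 × 10^3 per well, 1536-well, plated on prespotted compound at 10 μM final, parasite-free screening media added to match infected plates; puromycin 10 μM positive, DMSO 0.5% negative; run in parallel with 48 h PbLuc assay at 37 °C, 5% CO2; viability by CellTiter-Glo luminescence, normalized to controls.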
Consider `COc1ccc2oc(C(C)NC(=O)NCc3noc(C)n3)c(C)c2c1` (stereo unspecified), for which the cytotoxicity at 10 µM turned out to be 5.08%.
Under `O=c1nc(SCc2ccc(Cl)cc2)c2c(n1CCO)CCC2` stands 12.3%; under `Cc1ccccc1NS(=O)(=O)c1cc2c(c(C(=O)O)c1)OCCO2`, -11.7%.
As to `Cc1cc(=O)n2nc(-c3cccs3)nc2n1CC(=O)NC(C)C`, the cytotoxicity at 10 µM is 12.7%.
With `Cc1c(C(=O)N2CCS(=O)(=O)CC2)nnn1-c1ccc2ncccc2c1` the figure was -5.82%.
With `Cn1ccc2c(C(=O)NCCCN3CCCC3)cccc21` the figure was -18.3%; with `CC1CCCCN1C(=O)c1nc2c(n1C(C)C)CCN(C(=O)C1CC1)C2` (stereo unspecified), 15.4%.
Regarding `CC(C)(C)n1ncc2c1NC(=O)CC2c1cccc(O)c1` (stereo unspecified), the cytotoxicity at 10 µM was -6.36%.
Under `CCC(CC)C(=O)N1CCOC2(CNC2)C1` stands -0.184%; under `CC(C)NC(=O)C1CN(C(=O)CCc2ccccc2)CC12CCOCC2` (stereo unspecified), -3%.
With `C=C(C)CN1CCC(n2cc(C3CCCC3)nn2)CC1` the figure was 4.98%.
Turning to `CC(=O)NCCNC(=O)c1cnc(-c2ccc(C)cc2C)s1`, the cytotoxicity at 10 µM was -7.95%.
For the compound `CN(C)CCNC(=O)c1sccc1N(C)S(=O)(=O)c1ccc(Cl)cc1`, the cytotoxicity at 10 µM came out at 2.38%.
Under `COCCOc1ccnc(-c2noc([C@@H]3CCCN3CC(C)C)n2)c1` stands -8.64%; under `O=C(c1ccc(-n2ccnn2)cc1)N(CC1CC1)c1cccnc1`, 22.5%; under `c1ccc(Cc2nnc(CN3CCCCC3Cn3cncn3)o2)cc1` (stereo unspecified), -20.4%.
In the case of `Cc1csc(C2CCCCN2C(=O)c2cc(C3CC3)[nH]n2)n1` (stereo unspecified), the cytotoxicity at 10 µM was -11.6%.
Under `Cc1nnc(C2CCN(c3ccccc3)CC2)o1` stands 8.84%.
With `Cc1ccc(CN2C[C@H]3CN(C(=O)c4ccno4)CCN3C2=O)cc1`, the cytotoxicity at 10 µM was -2.07%.
On to `CC(C)CN1C(=O)CC[C@H]2CN(C(=O)Cn3ccc(=O)cc3)CC[C@H]21`, for which the cytotoxicity at 10 µM came to 0.582%.
Turning to `O=C1C[C@H]2[C@@H](CCN2C(=O)c2cscn2)N1Cc1cccnc1`, the cytotoxicity at 10 µM is -0.184%.
Turning to `CCOC(=O)N1CCN(C(=O)c2cc(-c3ccc(Cl)cc3Cl)on2)CC1`, the cytotoxicity at 10 µM stood at 2.42%.
Under `Cc1ncsc1CN1CCOC(C)(C(=O)N(C)C)C1` (stereo unspecified) stands 12.1%; under `CCC(Nc1nc(CCN)nc2ccccc12)c1cc(C)ccn1` (stereo unspecified), -12.9%.
With `Cn1cc(CN2CC[C@H]3C[C@@H](c4nc(C5CC5)cs4)O[C@@H]3C2)cn1` the figure was 8.84%; with `COc1ccccc1-c1cccc(C2CCCN(C3CCOCC3)C2)n1` (stereo unspecified), 5.7%.
Take `CN(Cc1ccncc1)Cc1cnn(-c2ccc(F)cc2)c1`: the cytotoxicity at 10 µM worked out at 10%.
`CCc1c(C)nn2c(O)cc(C3CCN(C(=O)c4ccn(C)n4)C3)nc12` (stereo unspecified): the cytotoxicity at 10 µM is 7.92%.
For `O=C(c1ncc[nH]1)N1CCC(n2cc(-c3cccc(Cl)c3)nn2)CC1`, the cytotoxicity at 10 µM was found to be 5.28%.
Under `CC(NC(=O)c1cccc[n+]1[O-])c1ccc2c(c1)CCC(=O)N2` (stereo unspecified) stands 45.2%; under `O=C(Nc1ccc(F)c(F)c1)N1CCC2(CCC(=O)N(C3CC3)C2)CC1`, -0.381%.
As for `CN(C)c1cc(C(=O)NCCc2nnc(-c3ccco3)[nH]2)ccn1`, the cytotoxicity at 10 µM is -0.653%.
Regarding `CCNc1ncc(C(=O)N(C)CCc2nc3cc(Cl)ccc3[nH]2)cn1`, the cytotoxicity at 10 µM is -45.8%.
Under `CN(C)C(=O)N1CC[C@@H](O)[C@@H]1Cc1cnn(C)c1` stands 7.02%; under `Cn1ccnc1-c1cn(Cc2cn3c(n2)SCC3)nn1`, -0.773%; under `COC(=O)N1CCc2ccccc2C1C(=O)NCC(F)(F)F` (stereo unspecified), -2.96%.
Turning to `Cc1cc(C)nc(N2CCC(C(=O)Nc3n[nH]c(C(C)C)n3)CC2)n1`, the cytotoxicity at 10 µM is 4.07%.
Under `Cc1nc(N2CCCC2C(=O)NC(C)(C)CO)nc2ccccc12` (stereo unspecified) stands 0.215%; under `Cc1nc(N2CCOCC2)nc2c1CCN(C(=O)C1(C#N)CC1)CC2`, -117%.
`Cc1sc2ncnc(N3CCCC3Cn3cccn3)c2c1C` (stereo unspecified): the cytotoxicity at 10 µM turned out to be 2.62%.
Consider `CC(C)[C@@H](C)NC(=O)N1CCn2nc(C(=O)NCCN(C)C)cc2C1`, for which the cytotoxicity at 10 µM turned out to be 2.62%.
Under `O=C1CC(c2cccs2)c2cnn(C3CCCC3)c2N1` (stereo unspecified) stands 23.3%.
As to `Cc1nc(C2CCCN2CCc2cccs2)no1` (stereo unspecified), the cytotoxicity at 10 µM was determined as 10.4%.
Under `CC(c1cccnc1)N1CCN(CCO)CC1` (stereo unspecified) stands -3.21%; under `Cc1cc(C)cc(NC(=O)CN2CCCC(n3cncn3)C2)c1` (stereo unspecified), -9.93%.
Take `c1ccc2sc(N3CCCN(c4ncnc5c4CCNC5)CC3)nc2c1`: the cytotoxicity at 10 µM worked out at 31.2%.
Under `O=C(NCCSC1CCCC1)c1cc(C2CC2)on1` stands 0.459%; under `Cc1cc2c(=O)n3c(nc2s1)CCN(Cc1[nH]cnc1C)CC3`, -9.9%.
Under `CNC(=O)NC(=O)CN1CCN(c2ccc(C(=O)OC)cc2)CC1C` (stereo unspecified) stands -1.98%; under `CCc1nnc2n1CC(CNCc1nnc(C(C)(C)C)o1)CC2` (stereo unspecified), 3.18%; under `COC(=O)c1sccc1S(=O)(=O)NCCC(O)c1ccco1` (stereo unspecified), -5.98%.
As to `CC(C)(C)n1cc(C(=O)NCCN2CCOCC2)c2cccnc21`, the cytotoxicity at 10 µM was determined as 2.14%.
`Nc1nccnc1C(=O)NC1CCN(Cc2ccccc2)C1` (stereo unspecified): the cytotoxicity at 10 µM was 11.9%.
Under `O=C1CCc2cc(S(=O)(=O)NC(=O)c3ccc4c(c3)OCO4)ccc2N1` stands -17.8%; under `Cc1ccc(CN2Cc3cnn(C)c3C(COCC3CC3)C2)o1` (stereo unspecified), -78.5%.
With `Cn1ccc(C(=O)N2CCCC(Cc3cnc4ccccc4c3)C2)n1` (stereo unspecified), the cytotoxicity at 10 µM is -6.19%.
For `CC(C)(C)c1nnc2n1C(C(=O)N1CCOCC1)CC2` (stereo unspecified), the cytotoxicity at 10 µM came to 1.52%.
With `c1cncc(CN2CCc3ncnc(NCCc4c[nH]cn4)c3CC2)c1` the figure was 2.57%; with `Cc1nc2c(c(NC(C)C)n1)CCN(C(=O)c1cc[nH]n1)CC2`, 6.71%; with `CN(C)c1cc(CNC(=O)Nc2ccc(F)cc2)ccn1`, 0.0418%.
Under `O=C(Nc1ccccc1CCc1ccccn1)NC1CCOCC1` stands 6.1%; under `N#Cc1cc(Cn2cnc(C3CCC3)cc2=O)ccc1F`, -0.908%.
Under `O=S1(=O)COCCN1Cc1ccc(Cl)c(Cl)c1` stands 8.44%.
For the compound `COc1cc(N2CCC3(CC2)CC(N2CCOCC2)C3)ncn1`, the cytotoxicity at 10 µM is -6.81%.
Under `CC1CCc2nn(CCNC(=O)Cc3ccc(F)cc3)c(=O)cc2C1` (stereo unspecified) stands 7.61%; under `CNC(=O)NC(C)c1c(F)cccc1Cl` (stereo unspecified), -6.2%; under `Cc1nc(N2CCOCC2)nc2c1CCN(Cc1cccnc1)CC2`, -0.368%.
Turning to `COc1cn(CC(=O)N2CCC(c3ccccc3)CC2)c(C)cc1=O`, the cytotoxicity at 10 µM was 1.11%.
`CCOC(=O)C1CCN(C(=O)Cc2c(C)nc(C)[nH]c2=O)CC1`: the cytotoxicity at 10 µM is 16.6%.
With `Cc1cccc(-c2nc(C)nn2CC(=O)NC2CCCC2)c1` the figure was -12.5%.
Regarding `Cc1cc(N2CCCC2(C)c2nc(C)cc(C(=O)N(C)C)n2)ncn1` (stereo unspecified), the cytotoxicity at 10 µM is -0.846%.
Turning to `CCN(CC)CCn1cc(NC2CCN(C(C)(C)C)CC2)cn1`, the cytotoxicity at 10 µM is -6.53%.
With `O=C(c1ccc(-n2ccnc2)cc1)N1CCN(c2cnccn2)CC1`, the cytotoxicity at 10 µM was -5.63%.
For the compound `Cc1nc(C)n(CC(=O)N2CCCC(c3cc4ccccc4cn3)C2)n1` (stereo unspecified), the cytotoxicity at 10 µM is -22.1%.
Under `CCc1sc(C(=O)Nc2cnn(CC(N)=O)c2)cc1C` stands -2.68%; under `CC(c1ccon1)N(C)S(=O)(=O)NCc1ccccc1` (stereo unspecified), -0.174%; under `Cc1cnn(CC2CCCN2Cc2nc3ccccc3n2C)c1` (stereo unspecified), -14.5%.
With `O=C(CCN1CCOC(CNc2cccnn2)C1)NC1CCCCC1` (stereo unspecified) the figure was 3.09%; with `NC(=O)CC1CCN(C(=O)NCC2(c3ccccc3F)CC2)CC1`, 35.2%; with `Cc1ccc(N2CCCC(NCc3ccc(C)o3)C2)nn1` (stereo unspecified), 0.0722%.
With `CC(O)CN(CC(=O)NC(=O)NC1CC1)c1ccccc1` (stereo unspecified) the figure was -2.14%; with `N#Cc1c[nH]c(C(=O)N(Cc2ccc(O)cc2)CC2CC2)c1`, 11.5%.
For the compound `CC(C)OCCCN(Cc1ccncc1)Cc1cccc(F)c1F`, the cytotoxicity at 10 µM is -15.3%.
Under `CC(C)Cc1nc(CN2CC(=O)N(C)c3ccccc3C2=O)no1` stands -6.7%; under `Cc1cc(C(=O)N2C[C@@H]3CN(S(C)(=O)=O)CCO[C@@H]3C2)c(C)o1`, -3.49%; under `O=C(NC(CN1CCCC1)c1ccccc1)c1c(O)cc(F)cc1F` (stereo unspecified), -2.3%.
With `CSCC(C)NS(=O)(=O)c1ccc(C)c(N(C)C)c1` (stereo unspecified) the figure was -3.25%; with `CN(Cc1ccco1)[C@@H]1CN(Cc2ccsc2)C[C@@H]2CCCO[C@@H]21`, 9.59%.
Turning to `Cc1nn(C)c(C)c1CCC(=O)N(C)Cc1ccc(C#N)cc1`, the cytotoxicity at 10 µM is -2.45%.
Under `Cc1cn2c(n1)CCC(NC(=O)c1cnc(C)nc1C(C)C)C2` (stereo unspecified) stands -0.144%; under `CCN(Cc1cnn(CC)c1)C(=O)Cn1c(=O)ccc2ccccc21`, 2.37%.
As to `CSCC[C@H](NC(C)=O)C(=O)N(C)Cc1ccc(-n2cccn2)cc1`, the cytotoxicity at 10 µM was -122%.
As for `CN1CC(c2ccccc2)CC2(CCN(C(=O)c3cccnn3)CC2)C1` (stereo unspecified), the cytotoxicity at 10 µM was -8.92%.
Take `CC(C)CN1CCCn2nc(CNC(=O)c3cccnc3O)cc2C1`: the cytotoxicity at 10 µM is -14.4%.
For `Cc1cc(CN2CCN(C(=O)C3(C#N)CCCC3)CC2)on1`, the cytotoxicity at 10 µM was -14.9%.
As for `CN(C)C(=O)N1CCN(c2ccc(Cl)nn2)C(=O)C1`, the cytotoxicity at 10 µM amounted to 9.1%.
